# Compound activity as filed in PubChem BioAssay.
# CHOP UPR activ: apoptotic UPR (CHOP) activation | CHO-CHOP luciferase reporter, luminescence; percent of tunicamycin response over DMSO baseline | activation, % at 10 µM | 0.34% of 330,000 active | AID 449763;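 active = at 10 µM dose, activation of 40% or more, normalized to positive control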;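 note: 100% = tunicamycin at 10 µg/mL and 0% = DMSO alone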
#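 measured by = luciferase luminescence | assay system = CHO-CHOP cells, stable luciferase reporter of PERK-eIF2a-CHOP signalling | amount = 500 reporter cells seeded per well | timing = 6 h compound exposure at 37 °C after overnight seeding | controls = positive tunicamycin 10 µg/mL, negative DMSO alone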
# PfM18AAP inh: PfM18AAP enzyme inhibition; AID 1822; 1.2% of 290,000 active; inhibition, % at 7.35 µM; recombinant PfM18AAP, H-Glu-NHMec fluorogenic cleavage;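 active = inhibition above the campaign mean inhibition over all tested compounds plus 3 SD, cut at about 28% in these data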;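 note: 0% = plate median of test compound wells and 100% = 2 mM ZnCl2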
# NS3 helicase inh: inhibitors of Hepatitis C virus NS3 helicase; 0.56% of 290,000 active; AID 1800; inhibition, % at 10.9 µM; NS3 helicase DNA unwinding, Cy5 molecular beacon fluorescence;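 active = inhibition above the mean of all tested compounds plus 3 SD, set per campaign, cut at about 35% in these data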;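 note: 0% = DMSO wells and 100% = thioflavine S control wells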
#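 Test system: hepatitis C virus NS3 helicase domain fragment enzyme. Also added: annealed dual-labelled DNA beacon duplex, ATP-started. Timing: 60 min unwinding reaction at 25 °C after ATP addition. Technique: Cy5 fluorescence. Measure: % inhibition of unwinding.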
# p97 inhibitor: inhibitors of human p97 ATPase | P55072 | recombinant p97 ATPase, Kinase-Glo ATP luminescence, 3 h | inhibition, % at 8 µM | 0.42% of 220,000 active; in the data active = inhibition above about 15%;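 note: 0% = DMSO vehicle and 100% = wells lacking enzyme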
# CHOP inh: CHOP inhibition in unfolded protein response; CHO-K1 CHOP-promoter luciferase, tunicamycin-induced, 15-18 h; AID 2732; inhibition, % at 10 µM; 3.8% of 220,000 active;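 active = compounds that reduced the stress-induced luciferase reporter signal by more than about 70% of percent inhibition, limit read from the data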;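 note: 0% = tunicamycin plus vehicle and 100% = wells without tunicamycin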
# XBP1 UPR activ: activators of adaptive arm of unfolded protein response (XBP1); CHO-XBP1 luciferase reporter, IRE1-XBP1 UPR activation, luminescence; percent of tunicamycin response, DMSO as zero; activation, % at 20 µM; 0.33% of 330,000 active; AID 463104;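 active = versus positive control, 20 µM dose yields 30% or more activation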;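 note: 100% = tunicamycin at 10 µg/mL and 0% = DMSO only wells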
#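 Signal: luciferase luminescence; Assay system: CHO-XBP1 luciferase reporter cells; Amount: one thousand reporter cells per well; Dosing: 20 µM single concentration, DMSO 1%; Benchmarks: high control tunicamycin 10 µg/mL final, low control DMSO vehicle only; Schedule: 6 h compound exposure at 37 °C, 5% CO2; Evaluation: percent activation relative to tunicamycin reference.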
# * marks the source's active call; other numbers are inactive results; · = no result given. Rows were chosen to be rich in hits. Some 4.5% of all compounds tested hit in one or more screens of this group.
SMILES,CHOP UPR activ,PfM18AAP inh,NS3 helicase inh,p97 inhibitor,CHOP inh,XBP1 UPR activ
CCOC(=O)c1cccc(NC(=O)/C=C/c2cccc([N+](=O)[O-])c2)c1,2,3,-5,5,84*,4
CCOC(=O)c1ccc(NC2=CC(=O)CC(c3ccco3)C2)cc1 (stereo unspecified),5,11,20,-4,10,2
Cc1cc(C)c2c(=O)n(CC(=O)Nc3cccc(F)c3)sc2n1,0,65*,4,2,16,-2
COc1ccc(-n2c(N)c(C(=O)Nc3c(C)n(C)n(-c4ccccc4)c3=O)c3nc4ccccc4nc32)cc1,1,-1,4,8,52,-2
COc1ccc(N(C(=O)c2cnccn2)C(C(=O)NC2CCCCC2)c2ccc(Cl)cc2)cc1 (stereo unspecified),2,-6,5,-2,·,3
CCOc1ccc(N2C(=O)C(Cl)=C(Nc3ccccc3O)C2=O)cc1,4,33*,-30,2,20,10
CC1(C)CC(=O)C2=C(C1)NC(Nc1nc3ccccc3o1)=NC2c1ccccn1 (stereo unspecified),-1,14,8,8,-15,6
Cc1ccc(S(=O)(=O)/N=C2/NC(=O)/C(=C/c3cc([N+](=O)[O-])ccc3O)S2)cc1,-2,30*,13,·,·,-4
CCOC(=O)C1CCN(c2nc3cc(OC)ccc3cc2C#N)CC1,-2,4,8,0,-4,0
COc1ccc(S(=O)(=O)N2CCOCC2)cc1NC(=O)CNC(=O)c1cccs1,-1,·,·,·,·,0
Fc1ccccc1NC(=S)NCc1ccccc1,0,3,2,·,·,-4
Cn1nc(C(C)(C)C)cc1C(=O)NCc1ccc(N2CCCC2=O)cc1,6,-1,-3,0,83*,-2
COc1ccc([C@@H]2C[C@H]3CN(c4ccccc4)C(=O)[C@]34CCCN24)c(OC)c1OC,0,-1,-1,0,19,-3
Cc1ccc(CN(C)c2ccc(S(=O)(=O)N3CCCC3)cn2)cc1,0,·,·,·,·,0
CCOC(=O)c1c(C(F)(F)C(F)(F)C(F)(F)C(F)(F)F)n[nH]c1C,0,11,11,-10,82*,-1
CC(C)n1nnnc1SCC(=O)N1N=C(c2cccs2)CC1c1cccs1 (stereo unspecified),2,·,·,·,·,-1
O=C(NCc1ccc2c(c1)OCO2)c1ccccc1Cl,4,·,·,·,·,1
Oc1ccccc1C(=S)N1CCCC1,1,11,-4,·,·,-4
COC(=O)c1sccc1NC(=O)c1cc(-c2ccc(C)cc2)nc2ccccc12,1,-11,13,-1,-24,0
COc1ccccc1Nc1nc(-c2sc(NC(=O)c3ccc([N+](=O)[O-])cc3)nc2C)cs1,3,3,-7,-6,41,32*
O=C(COc1ccc(Cl)cc1Cl)NCCCCc1ccccc1,3,-1,-7,-9,85*,-1
O=C(O)C(Cc1ccccc1)N1C(=O)/C(=C/c2cccc3ccccc23)SC1=S (stereo unspecified),·,-2,16,-4,106*,·
COc1ccccc1N1CCN(CCCCOc2cccc3ccccc23)CC1,0,-7,-86,-7,84*,-1
C=CCN(c1ccccc1)S(=O)(=O)c1ccc(Cl)c(C(=O)OCC(=O)N(C)C2CCS(=O)(=O)C2)c1 (stereo unspecified),-2,1,-18,2,1,-3
O=C(NCCNc1ccc([N+](=O)[O-])cc1)c1ccccc1F,3,-8,-3,·,·,-4
CCc1csc(CNC(=O)C2CCC(=O)N(Cc3cccc(F)c3)C2)n1 (stereo unspecified),2,-14,5,·,·,-5
Cc1[nH]c2ccccc2c1C(O)CN1CCN(c2cccc(C(F)(F)F)c2)CC1 (stereo unspecified),0,16,-18,6,74*,-4
COc1ccc(CCN2C(=O)CSC2=S)cc1OC,-2,-46,3,·,·,0
CC1=C(C#N)c2nc(N)c(C#N)c(C)c2/C1=C\c1ccc(C)cc1,-11,2,11,4,98*,-6
